Legend:
[1] = target: T1, Growth hormone-releasing hormone receptor (Rattus norvegicus) (UniProt Q02644); assay: Effect on growth hormone release(GRF) was determined in nembutal-anesthetized rat, at dose of 100 ug/100 g body weight.; assay type: functional
T1 sequence (whole entry): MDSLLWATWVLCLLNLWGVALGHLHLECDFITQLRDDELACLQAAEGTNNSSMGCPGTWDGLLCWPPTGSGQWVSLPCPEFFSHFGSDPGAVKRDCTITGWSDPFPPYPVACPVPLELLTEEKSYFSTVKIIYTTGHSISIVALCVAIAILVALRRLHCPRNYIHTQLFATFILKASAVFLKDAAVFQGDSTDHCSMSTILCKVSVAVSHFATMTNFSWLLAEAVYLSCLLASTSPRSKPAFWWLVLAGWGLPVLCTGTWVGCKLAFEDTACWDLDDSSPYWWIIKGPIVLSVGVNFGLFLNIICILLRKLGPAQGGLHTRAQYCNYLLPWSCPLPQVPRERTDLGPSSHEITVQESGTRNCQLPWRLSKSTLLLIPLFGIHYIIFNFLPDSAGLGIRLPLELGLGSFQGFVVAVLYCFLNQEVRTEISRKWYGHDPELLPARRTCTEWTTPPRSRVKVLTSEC
Outline: (§1)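 Male Charles River rats (175-275 g), anesthetized with sodium pentobarbital 6 mg/100 g body weight. Six to nine per group. Peptide or saline given subcutaneously in 0.5 mL, 30 min after anesthetic. Jugular vein blood taken 15 min post-injection. Plasma GH measured by radioimmunoassay and reported as ng/mL, mean ± SEM.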

Rattus norvegicus [2] = assay: Effect on growth hormone release(GRF) was determined in nembutal-anesthetized rat, at dose of 40 ug/100 g body weight.; assay type: functional, organism-based; outline: as §1
[3] = target: T1, Growth hormone-releasing hormone receptor (Rattus norvegicus); assay: Tested for the potency of growth hormone (GRF) on subcutaneous administration in anesthetized male Charles River rats; assay type: functional, organism-based
Outline: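 Pentobarbital-anesthetized male rats (175-275 g), six to nine per group, received two subcutaneous doses of analogue or of reference GRF(1-29)NH2, in 0.5 mL, 30 min after anesthesia. Plasma GH measured by RIA 15 min later. Potency with 95% confidence limits calculated from a four-point assay design by the Pugsley method.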

Rattus norvegicus [4] = species: Rattus norvegicus; assay: In vitro rat pituitary cell growth hormone response to the compound was obtained; assay type: functional, Pituitary gland cell
Rattus norvegicus [5] = assay: Effect on growth hormone release(GRF) was determined in nembutal-anesthetized rat, at dose of 0.2 ug/100 g body weight.; assay type: functional, organism-based; outline: as §1
Rattus norvegicus [6] = assay: Effect on growth hormone release(GRF) was determined in nembutal-anesthetized rat, at dose of 0.5 ug/100 g body weight.; assay type: functional, organism-based; outline: as §1
[7] = target: T1, Growth hormone-releasing hormone receptor (Rattus norvegicus); assay: In vitro rat pituitary cell growth hormone response was obtained; assay type: functional, cell-based; conditions: Pituitary gland cell
Rattus norvegicus [8] = assay: Effect on growth hormone release (GRF) was determined in nembutal-anesthetized rat, at dose of 25 ug/100 g body weight.; assay type: functional, organism-based; outline: as §1
Rattus norvegicus [9] = assay: Effect on growth hormone release (GRF) was determined in nembutal-anesthetized rat, at dose of 62.5 ug/100 g body weight.; assay type: functional, organism-based; outline: as §1

| Molecule | Plasma GH release [1] [ng/mL] | Plasma GH release (Rattus norvegicus [2]) [ng/mL] | Potency [3] [%] | Potency (Rattus norvegicus [4]) [%] | Plasma GH release (Rattus norvegicus [5]) [ng/mL] | Plasma GH release (Rattus norvegicus [6]) [ng/mL] | Potency [7] [%] | Plasma GH release (Rattus norvegicus [8]) [ng/mL] | Plasma GH release (Rattus norvegicus [9]) [ng/mL] |
| --- | --- | --- | --- | --- | --- | --- | --- | --- | --- |
| CC[C@H](C)[C@H](NC(=O)[C@H](C)NC(=O)[C@H](CC(=O)O)NC(=O)[C@H](C)NC(=O)[C@@H](N)Cc1ccc(O)cc1)C(=O)N[C@@H](Cc1ccccc1)C(=O)N[C@H](C(=O)N[C@@H](CC(N)=O)C(=O)N[C@@H](CO)C(=O)N[C@@H](Cc1ccc(O)cc1)C(=O)N[C@@H](CCCN=C(N)N)C(=O)N[C@@H](CCCCN)C(=O)N[C@H](C(=O)N[C@@H](CC(C)C)C(=O)NCC(=O)N[C@@H](CCC(N)=O)C(=O)N[C@@H](CC(C)C)C(=O)N[C@@H](CO)C(=O)N[C@@H](C)C(=O)N[C@@H](CCCN=C(N)N)C(=O)N[C@@H](CCCCN)C(=O)N[C@@H](CC(C)C)C(=O)N[C@@H](CC(C)C)C(=O)N[C@@H](CCCN=C(N)N)C(N)=O)C(C)C)[C@@H](C)O | 406 | 392 | < 1 |  |  |  |  |  |  |
| CC[C@H](C)[C@H](NC(=O)[C@H](C)NC(=O)[C@H](CC(=O)O)NC(=O)[C@@H](C)NC(=O)[C@@H](N)Cc1ccc(O)cc1)C(=O)N[C@@H](Cc1ccccc1)C(=O)N[C@H](C(=O)N[C@@H](CC(N)=O)C(=O)N[C@@H](CO)C(=O)N[C@@H](Cc1ccc(O)cc1)C(=O)N[C@@H](CCCN=C(N)N)C(=O)N[C@@H](CCCCN)C(=O)N[C@H](C(=O)N[C@@H](CC(C)C)C(=O)NCC(=O)N[C@@H](CCC(N)=O)C(=O)N[C@@H](CC(C)C)C(=O)N[C@@H](CO)C(=O)N[C@@H](C)C(=O)N[C@@H](CCCN=C(N)N)C(=O)N[C@@H](CCCCN)C(=O)N[C@@H](CC(C)C)C(=O)N[C@@H](CC(C)C)C(=O)N[C@@H](CCC(N)=O)C(=O)N[C@@H](CC(=O)O)C(=O)N[C@H](C(=O)N[C@@H](CCSC)C(=O)N[C@@H](CO)C(=O)N[C@@H](CCCN=C(N)N)C(N)=O)[C@@H](C)CC)C(C)C)[C@@H](C)O |  |  | 4450 | 5340 | 1210 | 2180 |  |  |  |
| H-YADAIFTNSYRKVLGQLSARKLLQDILSR-NH2 |  |  | 57 |  |  |  | 2 | 1410 | 1720 |
| CC[C@H](C)[C@H](NC(=O)[C@H](C)NC(=O)[C@H](CC(=O)O)NC(=O)[C@@H](C)NC(=O)[C@@H](N)Cc1ccc(O)cc1)C(=O)N[C@@H](Cc1ccccc1)C(=O)N[C@H](C(=O)N[C@@H](CC(N)=O)C(=O)N[C@@H](CO)C(=O)N[C@@H](Cc1ccc(O)cc1)C(=O)N[C@@H](CCCN=C(N)N)C(=O)N[C@@H](CCCCN)C(=O)N[C@H](C(=O)N[C@@H](CC(C)C)C(=O)NCC(=O)N[C@@H](CCC(N)=O)C(=O)N[C@@H](CC(C)C)C(=O)N[C@@H](CO)C(=O)N[C@@H](C)C(=O)N[C@@H](CCCN=C(N)N)C(=O)N[C@@H](CCCCN)C(=O)N[C@@H](CC(C)C)C(=O)N[C@@H](CC(C)C)C(=O)N[C@@H](CCC(N)=O)C(=O)N[C@@H](CC(=O)O)C(=O)N[C@H](C(=O)N[C@@H](CC(C)C)C(N)=O)[C@@H](C)CC)C(C)C)[C@@H](C)O (stereo in doubt; 3) | 507 | 741 | < 5 |  |  |  | 0.001 |  |  |
